Assay results: PMC3068223 (Biochemistry, 2011)

Columns and labels:
Format in all cases: biochemical
rat MAO B = molecular target: T1, rat MAO B (Rattus norvegicus, UniProt P19643); assay: Inhibition of recombinant rat MAO B in P. pastoris mitochondria; details: intact yeast mitochondria
T1 sequence (P19643 1-520): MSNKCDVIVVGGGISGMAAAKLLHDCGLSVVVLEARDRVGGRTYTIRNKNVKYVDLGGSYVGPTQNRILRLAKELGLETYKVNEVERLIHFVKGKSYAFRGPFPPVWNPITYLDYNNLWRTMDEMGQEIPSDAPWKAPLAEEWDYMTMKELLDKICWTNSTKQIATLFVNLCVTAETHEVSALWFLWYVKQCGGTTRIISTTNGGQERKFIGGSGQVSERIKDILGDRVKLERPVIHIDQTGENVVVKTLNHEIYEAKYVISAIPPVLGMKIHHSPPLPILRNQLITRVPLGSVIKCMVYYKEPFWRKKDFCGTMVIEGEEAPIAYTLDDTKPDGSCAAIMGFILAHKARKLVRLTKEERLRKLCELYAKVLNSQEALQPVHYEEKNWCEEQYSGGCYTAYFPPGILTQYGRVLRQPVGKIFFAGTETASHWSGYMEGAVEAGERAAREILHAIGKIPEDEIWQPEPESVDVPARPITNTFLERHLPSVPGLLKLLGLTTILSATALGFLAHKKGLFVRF

MOM-bound rat MAO A [1] = molecular target: T2, MOM-bound rat MAO A (Rattus norvegicus, UniProt P21396); assay: Rate of inactivation of MOM-bound recombinant rat MAO A; details: apparent pseudo-first order, 1 mM inhibitor, room temperature
T2 sequence (P21396 1-526): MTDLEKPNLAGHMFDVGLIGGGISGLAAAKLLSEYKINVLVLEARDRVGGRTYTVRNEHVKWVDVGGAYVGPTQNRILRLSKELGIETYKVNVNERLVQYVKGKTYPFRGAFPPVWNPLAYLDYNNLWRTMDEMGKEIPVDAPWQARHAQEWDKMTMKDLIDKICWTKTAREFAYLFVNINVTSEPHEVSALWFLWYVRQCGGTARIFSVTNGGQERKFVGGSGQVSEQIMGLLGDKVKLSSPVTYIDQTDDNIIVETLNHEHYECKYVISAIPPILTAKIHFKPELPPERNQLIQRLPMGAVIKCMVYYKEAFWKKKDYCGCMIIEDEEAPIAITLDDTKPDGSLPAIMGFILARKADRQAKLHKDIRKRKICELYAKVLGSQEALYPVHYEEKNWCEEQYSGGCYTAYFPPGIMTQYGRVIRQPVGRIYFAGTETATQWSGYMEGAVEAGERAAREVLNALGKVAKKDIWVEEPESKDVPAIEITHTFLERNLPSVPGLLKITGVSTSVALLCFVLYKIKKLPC
Summary of the method: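 Outer-membrane-bound rat MAO A came from Pichia pastoris KM71 mitochondria, isolated by osmotic shock, sonication and sucrose gradient. Membranes were incubated with 1 mM test compound at room temperature, with an uninhibited control. Remaining activity over time was followed spectrophotometrically at 25°C. Apparent pseudo-first-order rate constants were obtained from exponential fits of activity decay.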

purified rat MAO B = molecular target: T3, purified rat MAO B (Rattus norvegicus, UniProt P19643); assay: Rate of inactivation of purified rat MAO B; details: apparent pseudo-first order, 1 mM inhibitor, room temperature
T3 sequence (P19643 1-520): T1 sequence (P19643 1-520)

purified rat MAO A = molecular target: T4, purified rat MAO A (Rattus norvegicus, UniProt P21396); assay: Rate of inactivation of purified rat MAO A; details: apparent pseudo-first order, 1 mM inhibitor, room temperature
T4 sequence (P21396 1-526): T2 sequence (P21396 1-526)
Summary of the method: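 Recombinant rat MAO A was purified from Pichia pastoris KM71, with d-amphetamine removed before kinetics. The enzyme was incubated with 1 mM test compound at room temperature, with an uninhibited control. Activity loss over time was measured spectrophotometrically with kynuramine in 50 mM potassium phosphate, pH 7.5, 0.5% reduced Triton X-100, at 25°C. Pseudo-first-order rate constants came from exponential decay fits.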

MOM-bound rat MAO B [2] = molecular target: T5, MOM-bound rat MAO B (Rattus norvegicus, UniProt P19643); assay: Rate of inactivation of MOM-bound recombinant rat MAO B; details: apparent pseudo-first order, 1 mM inhibitor, room temperature
T5 sequence (P19643 1-520): T1 sequence (P19643 1-520)

rat MAO A = molecular target: T6, rat MAO A (Rattus norvegicus, UniProt P21396); assay: Inhibition of recombinant rat MAO A in P. pastoris mitochondria; details: intact yeast mitochondria
T6 sequence (P21396 1-526): T2 sequence (P21396 1-526)

MAO A = molecular target: T7, MAO A (Rattus norvegicus, UniProt P21396); assay: Protease treatment of rat liver mitochondria, MAO A activity; details: protease:protein 1:5 (w/w), room temperature
T7 sequence (P21396 1-526): T2 sequence (P21396 1-526)
Summary of the method: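 Rat liver mitochondria were isolated from a perfused Sprague-Dawley rat liver and purified on 30% Percoll. They were incubated at room temperature with trypsin at a 1:5 (w/w) protease:protein ratio. Samples taken over time were quenched with 1 mM PMSF (final). MAO A activity was measured polarographically as O2 uptake with serotonin in 50 mM potassium phosphate, pH 7.5, at 25°C.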

MOM-bound rat MAO B [3] = molecular target: T5, MOM-bound rat MAO B; assay: Protease treatment of yeast recombinant MOM-bound rat MAO B; details: protease:protein 1:5 (w/w), room temperature
Summary of the method: (§1)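 Rat MAO A or MAO B was expressed in Pichia pastoris KM71. Outer membranes were isolated by osmotic shock, mild sonication and a 30–55% sucrose gradient. Membranes were incubated at room temperature with trypsin or β-chymotrypsin at a 1:5 (w/w) protease:protein ratio. Timed samples were quenched with 1 mM PMSF (final). Residual activity was measured spectrophotometrically as product formation at 25°C.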

MOM-bound rat MAO A [4] = molecular target: T2, MOM-bound rat MAO A; assay: Protease treatment of yeast recombinant MOM-bound rat MAO A; details: protease:protein 1:5 (w/w), room temperature
Summary of the method: as §1

Molecule | inhibition of rat MAO B in intact mitochondria (rat MAO B) | k (inactivation) MAO A (MOM) (MOM-bound rat MAO A [1]) | k (inactivation) MAO B (Purified) (purified rat MAO B) | k (inactivation) MAO A (Purified) (purified rat MAO A) | k (inactivation) MAO B (MOM) (MOM-bound rat MAO B [2]) | inhibition of rat MAO A in intact mitochondria (rat MAO A) | MAO A activity lost (MAO A) | inactivation of yeast recombinant MOM-bound rat MAO B by protease (MOM-bound rat MAO B [3]) | inactivation of yeast recombinant MOM-bound rat MAO A by protease (MOM-bound rat MAO A [4])
C#CCN(C)Cc1ccccc1 [Pargyline, pargyline] | functions as an inhibitor with either enzyme | 44.8 ± 6.2 s⁻¹ | too fast to measure | 9.4 ± 1.1 s⁻¹ | too fast to measure | functions as an inhibitor with either enzyme | – | – | –
trypsin | – | – | – | – | – | – | > 90% | no observable inactivation | sensitive to trypsin
